SENP1 inh = blocks the human SENP1 SUMO protease catalytic domain | Q9P0U3 | recombinant SENP1 catalytic domain, CyPet-SUMO1-YPet FRET cleavage | inhibition, % at 10 µM | 360,000 tested, 0.21% active;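 active = inhibition at least 30% at 10 µM, raw YFP signal under a set limit, fluorescence ratio 0.5 to 1.5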;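 also: 0% = enzyme with DMSO and 100% = no enzyme wells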
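Compound: 10 µM single point, 0.5% DMSO; Test system: hSENP1 catalytic domain, recombinant; Timing: 50 min reaction at room temperature; Technique: FRET, CFP and YFP emission; Control set: no-enzyme wells low, DMSO-plus-enzyme wells high control.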
Rpn11 block = Rpn11 (human) deubiquitinase inhibition; inhibition, % at 20 µM; O00487; 360,000 tested, 0.59% active; human 26S proteasome, Ub4-pepOG fluorescence polarization; 20S core pre-blocked with epoxomicin;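 active = inhibition at 20 µM, scaled to each plate's controls, above about 33%, limit read from the data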
Target sequence (O00487 whole entry, looked up): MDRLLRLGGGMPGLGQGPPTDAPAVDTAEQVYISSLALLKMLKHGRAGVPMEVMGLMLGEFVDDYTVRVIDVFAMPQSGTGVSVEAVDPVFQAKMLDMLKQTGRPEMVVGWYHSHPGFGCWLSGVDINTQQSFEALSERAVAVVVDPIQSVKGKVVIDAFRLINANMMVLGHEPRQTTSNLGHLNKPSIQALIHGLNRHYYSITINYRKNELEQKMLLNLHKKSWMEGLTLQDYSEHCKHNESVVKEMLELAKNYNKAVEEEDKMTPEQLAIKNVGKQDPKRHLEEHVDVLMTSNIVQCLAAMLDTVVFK
TPT1 inhibitor = inhibitors of Candida albicans tRNA 2'-phosphotransferase TPT1; recombinant caTPT1, FP RNA substrate dephosphorylation; inhibition, % at 5 µM; 300,000 tested, 0.81% active;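 active = inhibition above the mean of all tested compounds plus 3 SD, set per screening campaign, cut at about 24% in these data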;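 also: plate controls were DMSO alone for no effect and ferristatin control at 100 nM for full effect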
HNF4A DNA FP = change in binding of human HNF4 alpha to DNA. 360,000 tested, 0.3% active. P41235. HNF4a-FITC DNA binding, fluorescence polarization, 1 h. activity change, % at 10 µM; in the data active = activity change above about 30%, passing the limit was not always enough
CSN inh = CSN deneddylation inhibition; Q92905; AID 651999; inhibition, % at 12.5 µM; Purified CSN, SCF-Nedd8-OG deneddylation, fluorescence polarization; 360,000 tested, 0.38% active;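 active = pattern-corrected inhibition above about 35%, with an unprinted fluorescence ratio check between 0.5 and 1.5, limit read from the data, passing the limit was not always enough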;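 also: 0% = enzyme with substrate and 100% = substrate without enzyme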
Target sequence (Q92905 whole entry, looked up, one chain of several): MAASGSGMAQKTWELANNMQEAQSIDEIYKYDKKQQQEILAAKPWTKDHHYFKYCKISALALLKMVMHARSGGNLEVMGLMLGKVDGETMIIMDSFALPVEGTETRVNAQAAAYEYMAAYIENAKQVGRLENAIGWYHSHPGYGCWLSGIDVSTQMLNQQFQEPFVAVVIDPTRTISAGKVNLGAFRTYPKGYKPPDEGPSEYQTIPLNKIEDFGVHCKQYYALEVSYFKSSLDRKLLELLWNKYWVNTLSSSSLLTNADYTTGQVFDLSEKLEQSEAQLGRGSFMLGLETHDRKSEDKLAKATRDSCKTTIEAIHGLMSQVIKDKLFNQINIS
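Assay system: Purified human Csn5 enzyme expressed in HEK293T cells | Amount: Enzyme 0.24 nM | Measured by: Fluorescence polarization readout | Medium: Tris/NaCl/DTT buffer, pH 7.5 | Compound dosing: One concentration, 12.5 µM, 0.25% DMSO | Times: 90 min incubation of compound, enzyme and substrate at room temperature | Control set: no-enzyme wells high, enzyme-with-substrate wells low | Read-out: % inhibition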
CSN5 deneddyl = Csn5 (human) deneddylation inhibition, single-concentration validation | shares compounds with CSN inh | Csn5 deneddylation of SCF-Nedd8OG, fluorescence polarization, 90 min | inhibition, % at 16.6 µM | 540 tested, 62% active | AID 720654; in the data active = inhibition above about 50%;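 also: 0% = DMSO with enzyme and 100% = no enzyme wells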
MMP2 cntr CSN = counter-screen for CSN deneddylation inhibitors: human MMP-2 inhibition. shares compounds with CSN inh. recombinant MMP-2, FRET substrate fluorescence, 60 min. inhibition, % at 16.6 µM. 540 tested, 33% active. AID 720655;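 active = corrected plate-normalized z-score of 5 or more, or -5 or less, or inhibition of 15% or more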;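 also: plate controls were DMSO wells with enzyme for no effect and buffer wells lacking MMP-2 for full effect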
Thrombin cntr = thrombin (bovine) inhibition, counter-screen for CSN hits. shares compounds with CSN inh. bovine thrombin cleavage of Ub4-pepOG, fluorescence polarization. inhibition, % at 16.6 µM. 540 tested, 49% active;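 active = inhibition at or above a set limit, with a fluorescence interference ratio between 0.5 and a set maximum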
* = called active by the depositor; / = no result given; + = active, no number. Compounds with a hit are over-represented: about 1.6% of the library has one in this group of screens.

SMILES | SENP1 inh | Rpn11 block | TPT1 inhibitor | HNF4A DNA FP | CSN inh | CSN5 deneddyl | MMP2 cntr CSN | Thrombin cntr
COc1ccc(-c2csc(NC(=O)CSc3nc(C)nc4sc(C(=O)O)c(C)c34)n2)cc1 | 0 | -19 | -4 | -1 | 51* | -8 | 13 | 5
Cc1ccc(N=C2NC(=O)/C(=C/C=C/c3ccco3)S2)cc1 | -12 | 13 | 17 | 0 | 49* | 93* | 17* | -1
O=C1C(=C(I)I)c2ccccc2-c2ccccc21 | -3 | 31 | / | 0 | 52* | 63* | 10 | -36
CCCCCCCCCCCCC/C=C/[C@@H](O)[C@@H](N)CO | 0 | 25 | -4 | 29 | 41* | 3 | 5 | -3
Cc1cccc(NC(=O)CNC(=O)c2sc3ccccc3c2Cl)n1 | -8 | 10 | 6 | 3 | 2 | / | / | /
CC1(C(=O)Nc2ccc3c(c2)OCCO3)CN(S(C)(=O)=O)CC(=O)N1CCc1ccc(O)cc1 (centres undefined) | -3 | / | / | 1 | -2 | / | / | /
COc1cc2c(oc(=O)c3cc(C)cc(OC)c32)c2c(C3OC(C)C(O)C(C)(O)C3O)ccc(O)c12 (centres undefined) | -27 | 7 | / | -11 | 35* | 107* | 6 | 0
COc1ccc(NC(=O)c2cc(-c3sc(NC(=O)c4ccccc4)nc3C)n(-c3ccc(Br)cc3)n2)cc1 | -136 | / | / | -2 | -4 | / | / | /
CC1=C(C(=O)OC(C)C)C(c2ccc(Cl)cc2)n2c(sc(=Cc3ccc(OCC(=O)O)cc3)c2=O)=N1 (centres undefined) | -31 | / | / | -15 | 84* | 21 | 10 | 26*
CCCCn1c(NC(=O)c2ccccc2)c(C#N)c2nc3ccccc3nc21 | -21 | / | / | 85* | 69* | 49 | 4 | -11
Brc1ccc(-c2nn3c(-c4ccco4)nnc3s2)o1 | -51 | -9 | 0 | -21 | 41* | 95* | 14 | 0
O=C(O)c1ccc(-c2nc(-c3ccccc3)c(-c3ccccc3)[nH]2)cc1 | 0 | 5 | -2 | 0 | -4 | / | / | /
O=C(Cn1c(=O)c(=O)n(Cc2ccccc2)c2ccc(Cl)cc21)Nc1cccc(F)c1 | -9 | -2 | 0 | 3 | -10 | / | / | /
Nc1cc2c3ccccc3ccc2c2ccccc12 | -114 | 15 | / | 14 | 46* | 82* | 9 | -15
N=C(N)c1ccc(/C=C/c2ccc(C(=N)N)cc2O)cc1 | 55* | -8 | -2 | 18 | 46* | -17 | -2 | 32*
O=C1c2c(O)ccc(O)c2C(=O)c2c(NCCNCCO)ccc(NCCNCCO)c21 | 1 | 43* | 0 | 105 | 44* | -19 | 31* | -18
CCCN(C)C[C@H]1OCc2cnnn2CCCC(=O)N([C@H](C)CO)C[C@@H]1C | 1 | -4 | / | 1 | 0 | / | / | /
O=C(O)COc1ccc(/C=N/NC(=O)c2ccc(-c3csc(Nc4ccc(Cl)cc4)n3)cc2)cc1 | -4 | 70* | / | -91 | 93* | 98* | 16* | -7
CN(C)/C=C/c1c([N+](=O)[O-])c2ccc(O)cc2n1-c1ccccc1 | -6 | -6 | 12 | 1 | -1 | / | / | /
CCOc1cc(/C=N/NC(=O)c2ccc(-c3csc(Nc4ccc(C)cc4)n3)cc2)ccc1OCC(=O)O | -12 | -8 | / | -15 | 49* | 45 | 30* | -5
CSc1ccccc1CNc1nc(NCC2CC2)nc2ccsc12 | 3 | -2 | / | 1 | -4 | / | / | /
COc1ccc(S(=O)(=O)NCc2ccncc2)cc1OC | 0 | -2 | -2 | 2 | 3 | / | / | /
CN(C)c1c([N+](=O)[O-])cc(N2C(=O)C=CC2=O)cc1[N+](=O)[O-] | 0 | 3 | / | 3 | -2 | / | / | /
O=C(O)CCCN1C(=O)/C(=C\C(Cl)=C\c2ccccc2)SC1=S | 6 | -4 | / | -7 | 40* | 75* | 30* | -3
CCCCCCN1C[C@H](O)[C@@H](n2cc(C3CC3)nn2)C[C@@H]1c1ccccc1 | 0 | -5 | / | 2 | -2 | / | / | /
SMILES | SENP1 inh | Rpn11 block | TPT1 inhibitor | HNF4A DNA FP | CSN inh | CSN5 deneddyl | MMP2 cntr CSN | Thrombin cntr
O=C(COc1ccc(Cl)cc1Cl)NN1C(=O)/C(=C\c2ccc(Cl)cc2)SC1=S | 5 | -3 | 1 | -2 | 1 | / | / | /
Nc1c(/C=C2/C=CC(=O)C(O)=C2)c(=O)nc2sc(CC(=O)N3CCCC3)nn12 | -48 | 30 | 5 | -2 | 39* | 25 | 36* | 37*
O=S(=O)(Nc1c(S(=O)(=O)c2ccccc2)c2nc3ccccc3nc2n1C1CCCCC1)c1ccccc1 | -75 | 24 | 0 | 1 | 58* | 47 | 1 | 1
O=S1(=O)[C@H]2C[C@@H]3CC[C@]2(CN1Cc1cccc(F)c1)O3 | 1 | -2 | -5 | 0 | 0 | / | / | /
Cc1cc(C(=O)COC(=O)c2ccc(F)cc2)c(C)n1C | -2 | -3 | / | -3 | -4 | / | / | /
COc1cc(C2C(C#N)=C(N)N(c3cccnc3)C3=C2C(=O)CCC3)ccc1O (centres undefined) | -46 | 4 | 8 | 6 | 1 | / | / | /
COC(=O)c1ccccc1NC(=O)CN1CCCCC1 | 4 | -4 | 1 | 1 | 2 | / | / | /
COc1cc(/C=C2\SC(=Nc3ccc(Cl)c(C(=O)O)c3)NC2=O)c(Br)c(Br)c1O | -28 | / | / | 76* | 198* | 29 | -101* | -84
CCOC(=O)/C=C(\C)Sc1cc(O)c2ccccc2c1O | 4 | 10 | / | -4 | 42* | 51* | 24* | -27
CCOC(=O)c1c(NC(=O)CN(C)C2CCN(C)CC2)sc(C(=O)Nc2ccccc2)c1C | 1 | 10 | 1 | 5 | -4 | / | / | /
CN(C)CCCN(C(=O)c1ccc(S(=O)(=O)N2CCc3ccccc3C2)cc1)c1nc2ccc(F)cc2s1 | 2 | 24 | -4 | 57* | 99* | -33 | -1 | -14
CCOC(=O)/C(=C\c1ccc(N2CCC(c3ccccc3)=N2)cc1)C(C)=O | -35 | / | / | 22 | 38* | 20* | -58* | 28*
CCOC(=O)c1c(NC(=S)Nc2ccccc2)sc2c1CCCCC2 | -3 | 6 | 1 | 2 | 1 | / | / | /
COc1cc(OC)c(-c2c3cc(O)c(=O)cc-3oc3cc(O)c(O)cc23)cc1OC | 88* | / | 5 | -90 | 81* | / | + | -84
Cc1ccc(S(=O)(=O)N[C@H](C(=O)N2CCC(C(=O)N[C@@H](CCC(N)=O)C(=O)O)CC2)C(C)C)cc1 | -1 | -4 | -5 | -23 | -1 | / | / | /
